Results on 69 compounds are retold here after ChEMBL document CHEMBL1155814, “Structure-activity correlations for beta-phenethylamines at human trace amine receptor 1” (Bioorg Med Chem, 2008).

Structures are written as SMILES. The source made the active and inactive calls.

In general, EC50 refers to the concentration at which the effect is half-maximal. In general, Emax refers to the greatest response seen or fitted, relative to the assay's reference.

Common to all, as to format: functional, cell-based
The target in experiment [1] is T1, Trace amine-associated receptor 1 (Homo sapiens, UniProt Q96RJ0).
T1 sequence (Q96RJ0 whole entry): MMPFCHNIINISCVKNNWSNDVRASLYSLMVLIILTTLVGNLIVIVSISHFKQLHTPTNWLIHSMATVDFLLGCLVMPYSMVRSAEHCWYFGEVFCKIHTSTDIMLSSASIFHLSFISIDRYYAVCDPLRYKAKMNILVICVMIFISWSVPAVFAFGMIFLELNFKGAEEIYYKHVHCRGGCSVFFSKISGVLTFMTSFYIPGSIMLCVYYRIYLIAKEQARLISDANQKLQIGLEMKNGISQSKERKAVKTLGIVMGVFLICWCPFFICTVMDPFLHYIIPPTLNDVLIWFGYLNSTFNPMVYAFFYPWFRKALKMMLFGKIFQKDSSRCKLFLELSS
The experiment can be described thus: (§1) Agonist activity at human trace amine associated receptor 1 expressed in RD-HGA16 CHO-K1 cells coexpressed with Galpha16 protein assessed as internal calcium mobilization by calcium 3 assay. The gist of the method:
(§2)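 Unmodified human TAAR1 stably expressed in CHO cells carrying Galpha16 (RD-HGA16). Cells seeded at 30,000/well in HAM's F-12 with 10% FBS, 400 ug/mL hygromycin and 400 µg/mL geneticin, overnight at 37 °C, 5% CO2. Loaded 1 h at 37 °C with Calcium 3 dye at 1/3 kit strength. Basal signal recorded 13 sec before compound addition. Compounds tested at 7–8 concentrations in duplicate. A six-point β-PEA curve was run on each plate.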

Experiment [2] deals with T2, Trace amine-associated receptor 1 (Homo sapiens) (UniProt Q96RJ0).
T2 sequence (whole entry): T1 sequence (Q96RJ0 whole entry)
The experiment can be described thus: Agonist activity at human trace amine associated receptor 1 expressed in RD-HGA16 CHO-K1 cells coexpressed with Galpha16 protein assessed as internal calcium mobilization by calcium 3 assay relative to 2-phenylethanamine. The gist of the method:
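Unmodified human TAAR1 stably expressed in CHO cells carrying Galpha16 (RD-HGA16). Cells seeded at 30,000/well in HAM's F-12 with 10% FBS, 400 ug/mL hygromycin and 400 µg/mL geneticin, overnight at 37 °C, 5% CO2. Loaded 1 h at 37 °C with Calcium 3 dye at 1/3 kit strength. Fluorescence read from the bottom at 485/525 nm, 515 cutoff. Basal signal recorded 13 sec before compound addition. Compounds tested at 7–8 concentrations in duplicate. A six-point β-PEA curve was run on each plate.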
Background: Calcium flux is commonly read through the fluorescence of an indicator in the cells.

Experiment [3] concerns the target T1, Trace amine-associated receptor 1. The experiment can be described thus: Agonist activity at human trace amine associated receptor 1 expressed in AV12-664 cells coexpressed with rat GalphaS protein assessed as cAMP accumulation. Background: Changes in cAMP serve as a functional read-out for many G protein-coupled receptors.
The target of experiment [4] is T2, Trace amine-associated receptor 1 (Homo sapiens). Nature of the experiment: Agonist activity at human trace amine associated receptor 1 expressed in AV12-664 cells coexpressed with rat […] protein assessed as cAMP accumulation relative to 2-phenylethanamine.
Experiment [5] has the same target. The description is as §1. The gist of the method:
as §2

Regarding `CC(C)C(CN)c1ccccc1` (stereo unspecified), the concentration giving a half-maximal response (EC50) in experiment [1] worked out at 9.95 µM. Besides, the maximal response (Emax) in experiment [2] stood at 46%.

On to `CN(C)CCc1ccccc1`, for which the EC50 in experiment [1] amounted to 100 µM; in experiment [3], 1.49 µM. For the same compound, the Emax in experiment [4] is 97.1%. As to `NCCc1c(F)cccc1Cl`, the concentration giving a half-maximal response (EC50) in experiment [1] was found to be 0.312 µM. Moreover, the Emax in experiment [2] was found to be 94%. Take `CN(C)CCc1ccc(Br)cc1`: the EC50 in experiment [1] is 24.4 µM. In addition, the Emax in experiment [2] is 40%. As for `NCCc1cccc(Br)c1`, the EC50 in experiment [1] was determined as 0.398 µM. In experiment [2], the maximal effect (Emax) amounted to 75%. On to `CN(C)CCc1cccc(Cl)c1`, for which the EC50 in experiment [1] was 5.98 µM. Besides, the Emax in experiment [2] was found to be 62%. Turning to `Cc1cccc(CCN)c1`, the EC50 in experiment [1] was 0.638 µM. The Emax in experiment [2] is 93%.

`CN(C)CCc1ccccc1Br`: in experiment [1], the 50% effective concentration (EC50) turned out to be 3.46 µM. Further, the maximum response (Emax) in experiment [2] is 78%.

In the case of `NCC(c1ccccc1)c1ccccc1`, the EC50 in experiment [1] stood at 3.4 µM. The Emax in experiment [2] is 70%. For `NCCc1cccc(C(F)(F)F)c1` the same measures were 3.95 µM and 69%. As for `CCc1ccc(CCN)cc1`, the half-maximal effective concentration (EC50) in experiment [1] stood at 9.1 µM. In addition, in experiment [2], the Emax turned out to be 86%. Take `NCCc1cccc(Cl)c1Cl`: in experiment [1], the EC50 was determined as 1.16 µM. For the same compound, the Emax in experiment [2] came to 84%.

For `CC(C)(C)c1ccc(CCN)cc1`, the EC50 in experiment [1] turned out to be 5110 µM.

For the compound `N[C@@H]1C[C@H]1c1ccccc1` (relative stereo), in experiment [1], the EC50 turned out to be 1.51 µM. Moreover, the Emax in experiment [2] was 72%.

In the case of `NCCc1c(F)cc(O)cc1F`, the EC50 in experiment [1] is 0.767 µM. The Emax in experiment [2] came to 103%. Regarding `CNCCc1ccccc1Cl`, the EC50 in experiment [1] amounted to 0.16 µM. The maximal effect (Emax) in experiment [2] was 70%. `COc1ccccc1CCN`: the EC50 in experiment [1] was determined as 0.144 µM. In addition, the maximal response (Emax) in experiment [2] is 95%. For `COc1cc(CCN)c(OC)cc1C` the same measures were 6.48 µM and 36%. As to `CC(C)(CN)c1ccccc1`, the EC50 in experiment [1] turned out to be 7.88 µM. Besides, in experiment [2], the Emax came to 70%.

Turning to `NCCc1cccc(Cl)c1`, in experiment [1], the concentration for a half-maximal effect (EC50) was 0.189 µM. In experiment [2], the maximum response (Emax) amounted to 105%. Take `Cc1ccccc1CCN`: in experiment [1], the EC50 worked out at 0.355 µM. The maximal effect (Emax) in experiment [2] was 97%. Take `CNCCc1ccc(Cl)cc1`: in experiment [1], the EC50 was 7.43 µM. For the same compound, the Emax in experiment [2] was 67%. On to `NCCc1ccccc1Br`, for which, in experiment [1], the EC50 came to 0.057 µM. Also, the maximal response (Emax) in experiment [2] was found to be 89%. For `Cc1ccc(CCN)cc1` the same measures were 4.38 µM and 96%.

Take `NCCc1ccc(Br)cc1`: the EC50 in experiment [1] is 1.54 µM. For the same compound, the maximum response (Emax) in experiment [2] was 98%. As for `NCCc1cccc(F)c1`, the concentration giving a half-maximal response (EC50) in experiment [1] came to 0.15 µM. Besides, in experiment [2], the Emax is 93%. For `NCCc1ccc(Cl)c(Cl)c1` the same measures were 3.43 µM and 78%.

Consider `CNCCc1cccc(F)c1`, for which the half-maximal effective concentration (EC50) in experiment [1] came to 0.53 µM. The Emax in experiment [2] came out at 88%. On the same counts, the results for `CN(C)CCc1ccccc1F` are 1.29 µM and 75%. For `CNCCc1ccc(Br)cc1` the same measures were 6.54 µM and 60%.

For `CNCCc1cccc(Cl)c1`, in experiment [1], the concentration for a half-maximal effect (EC50) stood at 0.501 µM. The Emax in experiment [2] came to 77%. Take `CNCCc1ccccc1Br`: the EC50 in experiment [1] came out at 0.205 µM. In addition, in experiment [2], the Emax was determined as 93%. For `CN(C)CCc1ccccc1Cl`, the EC50 in experiment [1] turned out to be 0.687 µM. In addition, the Emax in experiment [2] was 79%.

Regarding `NCCc1ccccc1Cl`, in experiment [1], the EC50 came to 0.077 µM. Besides, the maximal effect (Emax) in experiment [2] is 72%. With `COc1cc(CCN)c(OC)cc1Br`, in experiment [1], the concentration for a half-maximal effect (EC50) worked out at 7.19 µM. For the same compound, the Emax in experiment [2] was determined as 22%. On the same counts, the results for `COc1cccc(CCN)c1` are 1.44 µM and 73%. On the same counts, the results for `COc1cc(F)c(CCN)c(F)c1` are 1.4 µM and 90%. As for `CCc1cc(OC)c(CCN)cc1OC`, in experiment [1], the 50% effective concentration (EC50) is 6.41 µM. The Emax in experiment [2] was determined as 32%. In the case of `CNCCc1ccccc1F`, in experiment [1], the EC50 stood at 0.117 µM. In experiment [2], the maximum response (Emax) was 75%. On the same counts, the results for `NCCc1cccc(O)c1` are 1.74 µM and 78%. With `C[C@H](CN)c1ccccc1`, in experiment [1], the EC50 was found to be 0.129 µM. Also, the Emax in experiment [2] was determined as 104%. For `CNCCc1cccc(Br)c1` the same measures were 1.07 µM and 71%. Regarding `COc1cc(CCN)c(OC)cc1Cl`, in experiment [1], the concentration for a half-maximal effect (EC50) was 3.75 µM. The maximal response (Emax) in experiment [2] is 30%. As for `NCCc1c(Cl)cccc1Cl`, in experiment [1], the 50% effective concentration (EC50) was found to be 0.051 µM. The Emax in experiment [2] was 94%. Regarding `NCCc1ccc([N+](=O)[O-])cc1`, the EC50 in experiment [1] turned out to be 167 µM. Regarding `Cc1ccc(C)c(CCN)c1`, the EC50 in experiment [1] turned out to be 0.377 µM. The Emax in experiment [2] was 84%. `CN(C)CCc1cccc(Br)c1`: the concentration for a half-maximal effect (EC50) in experiment [1] was found to be 8.3 µM. The maximal response (Emax) in experiment [2] was 88%. For the compound `NCCc1ccc2c(c1)OCO2`, the EC50 in experiment [1] amounted to 5.03 µM. Besides, the maximal response (Emax) in experiment [2] amounted to 63%. On to `C[C@H](N)Cc1ccccc1`, for which, in experiment [2], the maximal effect (Emax) came out at 74%.

`C[C@@H](CN)c1ccccc1`: the half-maximal effective concentration (EC50) in experiment [1] amounted to 0.361 µM. Also, the maximal response (Emax) in experiment [2] was 97%. Turning to `C[C@@H](N)Cc1ccccc1`, the Emax in experiment [2] is 64%. As for `NCCc1ccccc1` [PHENETHYLAMINE], in experiment [1], the EC50 was determined as 0.129 µM. In experiment [2], the maximum response (Emax) came to 100%.

On to `CN(C)CCc1cccc(F)c1`, for which the EC50 in experiment [1] amounted to 4.32 µM. The maximal response (Emax) in experiment [2] was determined as 78%.

Consider `NCCc1ccc(O)cc1` [TYRAMINE], for which the EC50 in experiment [1] was 0.731 µM. Moreover, the Emax in experiment [2] was 91%.

For `CN(C)CCc1ccc(F)cc1`, the concentration for a half-maximal effect (EC50) in experiment [1] was found to be 19.1 µM. The Emax in experiment [2] is 71%. On the same counts, the results for `NCC1(c2ccccc2)CC1` are 5.05 µM and 79%. On the same counts, the results for `COc1ccc(OC)c(CCN)c1` are 2.01 µM and 69%. As to `CNCCc1ccc(F)cc1`, the EC50 in experiment [1] was 1.04 µM. The Emax in experiment [2] was found to be 63%. Consider `NCCc1ccc(C(F)(F)F)cc1`, for which the half-maximal effective concentration (EC50) in experiment [1] turned out to be 11.6 µM. The maximal effect (Emax) in experiment [2] is 78%. For the compound `NCCc1ccccc1O`, the EC50 in experiment [1] turned out to be 0.614 µM. Besides, in experiment [2], the Emax amounted to 90%.

For the compound `NCCc1ccc(F)cc1`, in experiment [1], the half-maximal effective concentration (EC50) was 0.74 µM. Moreover, the maximal effect (Emax) in experiment [2] was determined as 81%. On to `CC(C)(N)Cc1ccccc1` [PHENTERMINE], for which, in experiment [1], the EC50 was found to be 5.47 µM. Also, the maximal response (Emax) in experiment [2] turned out to be 68%.

As for `COc1ccc(CCN)cc1`, the EC50 in experiment [1] amounted to 5.98 µM. Further, the maximal effect (Emax) in experiment [2] is 106%.

Regarding `CNCCc1ccccc1`, the EC50 in experiment [1] was found to be 0.387 µM; in experiment [3], 0.25 µM. In addition, the maximal effect (Emax) in experiment [2] stood at 69%; in experiment [4], 93.4%. Take `NCCc1ccccc1F`: the EC50 in experiment [1] was 0.065 µM. For the same compound, the Emax in experiment [2] was 91%. Take `NCCc1ccccc1I`: the EC50 in experiment [1] was 0.103 µM. In addition, the Emax in experiment [2] came out at 109%. `NCCc1ccc(Cl)cc1`: in experiment [1], the half-maximal effective concentration (EC50) was 2.86 µM. The Emax in experiment [2] was 104%. On the same counts, the results for `CN(C)CCc1ccc(Cl)cc1` are 630 µM and 43%.

Consider `COc1cc(OC)c(OC)cc1CCN`, for which the outcome in experiment [5] was inactive.
